Assay results reported in ChEMBL document CHEMBL1123708, “Resolved cis- and trans-2-amino-5-methoxy-1-methyltetralins: central dopamine receptor agonists and antagonists” (1987).
Active and inactive are the calls of the source. No cut-off for these calls is given here.

Assays:
Rattus norvegicus [1] = experiment: Locomotory activity was determined in non pretreated rats at a dose of 52 umol/kg by subcutaneous administration; I denotes inactive; assay type: functional
Summary of the method: (§1)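 Untreated rats received test drug sc 5 min before a 30-min session in photocell motility meters, with accumulated counts recorded. Activity is expressed as percent of saline controls, mean ± SEM, n = 3-5. Gross behaviour was observed through a semitransparent mirror. Differences from saline controls were assessed by Student's t test.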

Rattus norvegicus [2] = experiment: In vivo DOPA accumulation in reserpine pretreated rat striatum system by subcutaneous administration; assay type: functional; conditions: sc
Summary of the method: (§2)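 Rats received reserpine (5 mg/kg sc) 18 h, test drug sc 60 min and NSD 1015 (100 mg/kg ip) 30 min before death, with saline controls. Limbic or striatal DOPA was measured. Dose for half-maximal decrease was estimated from 4-7-dose curves (n = 3-5), minimal level as % of control.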

Rattus norvegicus [3] = experiment: Locomotory activity was determined in reserpine pretreated rats at a dose of 204 umol/kg by subcutaneous administration. Value is the accumulation counts/30 min; assay type: functional
Summary of the method: (§3)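 Rats were given reserpine 5 mg/kg sc 18 h beforehand, then test drug sc immediately before the activity session. Motor activity was recorded by photocells in motility meters as accumulated counts over 30 min, mean ± SEM, n = 3-4. Gross behaviour was watched for signs of stimulation. Reserpine-only controls were included.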

[4] = biological target: T1, Dopamine receptor (Rattus norvegicus) (UniProt P25115+P19020+P30729+P18901+P61169); conditions: 22 uM
Rattus norvegicus [5] = experiment: Locomotory activity was determined in non pretreated rats at a dose of 3.2 umol/kg by subcutaneous administration; I denotes inactive; assay type: functional, organism-based; summary of the method: as §1
[6] = biological target: T1, Dopamine receptor (Rattus norvegicus); conditions: 45 uM
Rattus norvegicus [7] = experiment: Change in rectal temperature induced by DiPr-5,6-ADTN at a dose of 45 umol/kg of compound by subcutaneous administration; assay type: functional
Summary of the method: (§4)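 Rats received DiPr-5,6-ADTN (0.25 μmol/kg sc) 100 min and test compound sc 40 min before death. Rectal temperature change (°C) was recorded between 60 and 100 min after DiPr-5,6-ADTN. Values are mean ± SEM, n = 4, with Student's t test vs DiPr-5,6-ADTN alone.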

Rattus norvegicus [8] = experiment: In vivo DOPA accumulation in non pretreated rat limbic system by subcutaneous administration; I denotes inactive; assay type: functional, organism-based
Summary of the method: (§5)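 Rats without pretreatment received test drug sc 65 min and NSD 1015 (100 mg/kg ip) 30 min before death, with saline controls. DOPA was measured in limbic or striatal tissue. Dose for half-maximal change was estimated from 4-5-dose curves (n = 3-5), maximal level as % of control.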

Rattus norvegicus [9] = experiment: In vivo DOPA accumulation in reserpine pretreated rat limbic system by subcutaneous administration; assay type: functional; conditions: sc; summary of the method: as §2
Rattus norvegicus [10] = experiment: Change in rectal temperature induced by DiPr-5,6-ADTN at a dose of 22 umol/kg of compound by subcutaneous administration; assay type: functional; summary of the method: as §4
Rattus norvegicus [11] = experiment: In vivo DOPA accumulation in non pretreated rat striatum system by subcutaneous administration; I denotes inactive; assay type: functional, organism-based; summary of the method: as §5
Rattus norvegicus [12] = experiment: In vivo DOPA accumulation in non pre-treated rat striatal system following s.c. administration.; assay type: functional; conditions: sc; summary of the method: as §5
Rattus norvegicus [13] = experiment: In vivo DOPA accumulation in reserpine pretreated rat striatum system after 1.4 umol/kg ip; I denotes inactive; assay type: functional, organism-based
Rattus norvegicus [14] = experiment: Change in rectal temperature induced by DiPr-5,6-ADTN at a dose of 2.7 umol/kg of compound by subcutaneous administration; assay type: functional
Summary of the method: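 Rats received DiPr-5,6-ADTN at 0.25 μmol/kg sc, then the test compound sc (tested range 2.7–204 μmol/kg) 60 min later. Rectal temperature change was measured between 60 and 100 min after DiPr-5,6-ADTN. Values are mean ± SEM, n = 4, compared with DiPr-5,6-ADTN-only controls by Student's t test.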

Rattus norvegicus [15] = experiment: In vivo DOPA accumulation in reserpine pretreated rat limbic system after 1.4 umol/kg ip; I denotes inactive; assay type: functional, organism-based
Rattus norvegicus [16] = experiment: In vivo DOPA accumulation in non pre-treated rat limbic system following s.c. administration.; assay type: functional; conditions: sc; summary of the method: as §5
Rattus norvegicus [17] = experiment: Locomotory activity was determined in non pretreated rats at a dose of 2.7 umol/kg by intraperitoneal administration
Rattus norvegicus [18] = experiment: Locomotory activity was determined in non pretreated rats at a dose of 0.32 umol/kg by subcutaneous administration; assay type: functional; summary of the method: as §1
Rattus norvegicus [19] = experiment: Locomotory activity was determined in non pretreated rats at a dose of 3.2 umol/kg by subcutaneous administration; assay type: functional; summary of the method: as §1
Rattus norvegicus [20] = experiment: Locomotory activity was determined in reserpine pretreated rats at a dose of 3.2 umol/kg by subcutaneous administration. Value is the accumulation counts/30 min; assay type: functional; summary of the method: as §3
[21] = biological target: T1, Dopamine receptor (Rattus norvegicus); experiment: Ability to displace the Dopamine receptor agonist DiPr-5,6-ADTN from rat striatal binding sites in vivo at a dose of 13 uM/kg by subcutaneous administration; assay type: organism-based
Rattus norvegicus [22] = experiment: Induced locomotor stimulation in non pre-treated rats by 13 umol/kg s.c. administration.; assay type: functional
Rattus norvegicus [23] = experiment: Locomotory activity was determined in non pretreated rats at a dose of 52 umol/kg by subcutaneous administration.; assay type: functional; summary of the method: as §1
Rattus norvegicus [24] = experiment: Change in rectal temperature induced by DiPr-5,6-ADTN at a dose of 13 umol/kg of compound by subcutaneous administration; assay type: functional; summary of the method: as §4
Rattus norvegicus [25] = experiment: In vivo DOPA accumulation in reserpine pretreated rat limbic system by subcutaneous administration.; assay type: functional; conditions: sc; summary of the method: as §2
Rattus norvegicus [26] = experiment: Locomotory activity was determined in reserpine pretreated rats at a dose of 52 umol/kg by subcutaneous administration. Value is the accumulation counts/30 min; assay type: functional; summary of the method: as §3
Rattus norvegicus [27] = experiment: In vivo DOPA accumulation in reserpine pretreated rat striatum system by subcutaneous administration.; assay type: functional; conditions: sc; summary of the method: as §2
[28] = biological target: T1, Dopamine receptor (Rattus norvegicus); experiment: Ability to displace the DA receptor agonist DiPr-5,6-ADTN from rat striatal binding sites in vivo at a dose of 40 uM/kg by subcutaneous administration; assay type: organism-based
Rattus norvegicus [29] = experiment: Change in rectal temperature induced by DiPr-5,6-ADTN at a dose of 40 umol/kg of compound by subcutaneous administration; assay type: functional; summary of the method: as §4
Rattus norvegicus [30] = experiment: Locomotory activity was determined in non pretreated rats at a dose of 13.4 umol/kg by subcutaneous administration; assay type: functional; summary of the method: as §1
[31] = biological target: T1, Dopamine receptor (Rattus norvegicus); experiment: Ability to displace the Dopamine receptor agonist DiPr-5,6-ADTN from rat striatal binding sites in vivo at a dose of 10 uM/kg by subcutaneous administration; assay type: organism-based
Rattus norvegicus [32] = experiment: Change in rectal temperature induced by DiPr-5,6-ADTN at a dose of 10 umol/kg of compound by subcutaneous administration; assay type: functional; summary of the method: as §4

CCCN(CCC)[C@H]1CCc2c(OC)cccc2[C@H]1C was tested, and the Activity (Rattus norvegicus [1]) was “inactive”, the ED50 (Rattus norvegicus [2]) was 5.8 µmol/kg and the Activity (Rattus norvegicus [3]) was 8 counts/30 min. For the same molecule, the Binding [4] was 106%, the Activity (Rattus norvegicus [5]) was “inactive” and the Binding [6] was 94%. For the same molecule, the Body temp change (Rattus norvegicus [7]) was 0.5 °C, the ED50 (Rattus norvegicus [8]) was “inactive” and the ED50 (Rattus norvegicus [9]) was 5.5 µmol/kg. For the same molecule, the Body temp change (Rattus norvegicus [10]) was 0.12 °C and the ED50 (Rattus norvegicus [11]) was “inactive”.
With O=C(CCCN1CCC(O)(c2ccc(Cl)cc2)CC1)c1ccc(F)cc1 [HALOPERIDOL] the ED50 (Rattus norvegicus [12]) was 0.19 µmol/kg, the ED50 (Rattus norvegicus [13]) was “inactive” and the Body temp change (Rattus norvegicus [14]) was 1.34 °C. For the same molecule, the ED50 (Rattus norvegicus [15]) was “inactive”, the ED50 (Rattus norvegicus [16]) was 0.19 µmol/kg and the Activity (Rattus norvegicus [17]) was 3%.
Work on CN1CCc2cccc3c2[C@H]1Cc1ccc(O)c(O)c1-3 [APOMORPHINE] yielded an Activity (Rattus norvegicus [18]) of 52%, an ED50 (Rattus norvegicus [2]) of 0.044 µmol/kg and an Activity (Rattus norvegicus [19]) of 277%. For the same molecule, the ED50 (Rattus norvegicus [9]) was 0.041 µmol/kg and the Activity (Rattus norvegicus [20]) was 366 counts/30 min.
CCCN(CCC)[C@H]1CCc2c(O)cccc2[C@@H]1C was tested, and the Activity (Rattus norvegicus [19]) was 79%, the Binding [21] was 91% and the Activity (Rattus norvegicus [22]) was 92%. For the same molecule, the Activity (Rattus norvegicus [23]) was 74%, the Body temp change (Rattus norvegicus [24]) was -0.83 °C and the ED50 (Rattus norvegicus [25]) was 7.3 µmol/kg. The Activity (Rattus norvegicus [26]) was 19 counts/30 min and the ED50 (Rattus norvegicus [27]) was 7.9 µmol/kg.
For CCCN(CCC)[C@H]1CCc2c(O)cccc2[C@H]1C, the ED50 (Rattus norvegicus [2]) was 0.34 µmol/kg, the ED50 (Rattus norvegicus [12]) was 0.84 µmol/kg and the Activity (Rattus norvegicus [19]) was 65%. It also gave a Binding [28] of 37%, a Body temp change (Rattus norvegicus [29]) of -0.2 °C and an ED50 (Rattus norvegicus [16]) of 0.84 µmol/kg. For the same molecule, the ED50 (Rattus norvegicus [9]) was 0.3 µmol/kg, the Activity (Rattus norvegicus [30]) was 171% and the Binding [31] was 90%. The Body temp change (Rattus norvegicus [32]) was 0.1 °C and the Activity (Rattus norvegicus [20]) was 121 counts/30 min.
